Laboratory results taken from ChEMBL document CHEMBL1155278, “3,4-Diaryl-isoxazoles and -imidazoles as potent dual inhibitors of p38alpha mitogen activated protein kinase and casein kinase 1delta” (J Med Chem, 2009).

Assays:
[1] = molecular target: Casein kinase I isoform delta (Rattus norvegicus, UniProt Q06486); assay: Inhibition of GST-fused rat CK1delta by Cherenkov counting in presence of 20 uM ATP
[2] = molecular target: Dual specificity mitogen-activated protein kinase kinase 1 (Homo sapiens) (UniProt Q02750); assay: Inhibition of MKK1 at 0.1 uM by Cherenkov counting in presence of 5 uM ATP
Summary of the method: (§1)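 Single-concentration selectivity screen at 0.1 μM against a panel of 76 protein kinases. Each kinase was run at an ATP level approximating its Km for ATP. Output is mean residual activity as % of the control assay without compound, n = 3 ± SD.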

[3] = molecular target: Mitogen-activated protein kinase 9 (Homo sapiens) (UniProt P45984); assay: Inhibition of JNK2 assessed as residual activity at 0.1 uM by Cherenkov counting relative to control in presence of 20 uM ATP; summary of the method: as §1
[4] = molecular target: Mitogen-activated protein kinase 11 (Homo sapiens) (UniProt Q15759); assay: Inhibition of p38beta assessed as residual activity at 0.1 uM by Cherenkov counting relative to control
Summary of the method: (§2)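 Single-concentration screen at 0.1 μM in a 76-kinase panel. ATP for each kinase was set near its Km for ATP. Residual activity is given as a percentage of control assays without compound, mean of n = 3 ± SD.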

[5] = molecular target: Ribosomal protein S6 kinase alpha-1 (Homo sapiens) (UniProt Q15418); assay: Inhibition of RSK1 assessed as residual activity at 0.1 uM by Cherenkov counting relative to control; summary of the method: as §2
[6] = molecular target: T1, Serine/threonine-protein kinase Sgk1 (Homo sapiens) (UniProt O00141); assay: Inhibition of SGK1 assessed as residual activity at 0.1 uM by Cherenkov counting relative to control in presence of 20 uM ATP; summary of the method: as §2
T1 sequence (whole entry): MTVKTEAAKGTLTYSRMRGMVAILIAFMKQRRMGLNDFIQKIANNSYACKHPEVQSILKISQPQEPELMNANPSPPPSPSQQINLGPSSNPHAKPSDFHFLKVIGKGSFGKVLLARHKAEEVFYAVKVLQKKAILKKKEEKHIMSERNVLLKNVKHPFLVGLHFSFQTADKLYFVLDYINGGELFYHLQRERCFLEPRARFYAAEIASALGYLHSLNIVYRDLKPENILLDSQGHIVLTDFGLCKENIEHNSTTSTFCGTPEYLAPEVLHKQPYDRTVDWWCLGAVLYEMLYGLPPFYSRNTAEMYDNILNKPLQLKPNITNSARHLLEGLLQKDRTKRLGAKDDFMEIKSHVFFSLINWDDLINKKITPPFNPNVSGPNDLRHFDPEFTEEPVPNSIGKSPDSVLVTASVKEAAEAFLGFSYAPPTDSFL

[7] = molecular target: Proto-oncogene tyrosine-protein kinase Src (Homo sapiens) (UniProt P12931); assay: Inhibition of Src assessed as residual activity at 0.1 uM by Cherenkov counting relative to control in presence of 50 uM ATP; summary of the method: as §2
[8] = molecular target: Tyrosine-protein kinase CSK (Homo sapiens) (UniProt P41240); assay: Inhibition of CSK assessed as residual activity at 0.1 uM by Cherenkov counting relative to control in presence of 20 uM ATP
Summary of the method: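 Single-concentration screen at 0.1 µM across a panel of 76 protein kinases. Each kinase was run at an ATP concentration approximating its ATP Km. Results are % mean residual activity versus control assays without compound (n = 3 ± SD).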

[9] = molecular target: 3-phosphoinositide-dependent protein kinase 1 (Homo sapiens) (UniProt O15530); assay: Inhibition of PDK1 assessed as residual activity at 0.1 uM by Cherenkov counting relative to control in presence of 20 uM ATP
[10] = molecular target: Ribosomal protein S6 kinase alpha-3 (Homo sapiens) (UniProt P51812); assay: Inhibition of RSK2 assessed as residual activity at 10 uM by Cherenkov counting relative to control in presence of 50 uM ATP
Summary of the method: (§3)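 Single-concentration profiling at 10 μM in a 78-kinase panel. Kinase activity is expressed as a percentage of control assays run without compound.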

[11] = molecular target: Rho-associated protein kinase 2 (Homo sapiens) (UniProt O75116); assay: Inhibition of ROCK2 assessed as residual activity at 10 uM by Cherenkov counting relative to control in presence of 20 uM ATP; summary of the method: as §3
[12] = molecular target: T2, Protein kinase C zeta type (Homo sapiens) (UniProt Q05513); assay: Inhibition of PKCzeta assessed as residual activity at 10 uM by Cherenkov counting relative to control in presence of 5 uM ATP; summary of the method: as §3
T2 sequence (whole entry): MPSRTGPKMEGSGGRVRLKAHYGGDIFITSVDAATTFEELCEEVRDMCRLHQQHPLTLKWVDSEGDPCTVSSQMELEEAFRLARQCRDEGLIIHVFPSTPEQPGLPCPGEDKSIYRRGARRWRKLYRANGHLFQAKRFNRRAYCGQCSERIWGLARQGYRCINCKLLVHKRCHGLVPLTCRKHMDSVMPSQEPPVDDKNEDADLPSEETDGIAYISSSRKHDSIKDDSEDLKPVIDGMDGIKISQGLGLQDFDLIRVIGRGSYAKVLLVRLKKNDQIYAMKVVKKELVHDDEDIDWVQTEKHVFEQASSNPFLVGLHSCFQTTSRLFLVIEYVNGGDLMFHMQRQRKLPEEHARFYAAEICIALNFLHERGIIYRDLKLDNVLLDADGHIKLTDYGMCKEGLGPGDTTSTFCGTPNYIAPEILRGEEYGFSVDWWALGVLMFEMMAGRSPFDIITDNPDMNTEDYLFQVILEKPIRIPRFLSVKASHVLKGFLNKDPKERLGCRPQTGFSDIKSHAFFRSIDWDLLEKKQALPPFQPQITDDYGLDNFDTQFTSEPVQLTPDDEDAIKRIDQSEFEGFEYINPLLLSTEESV

[13] = molecular target: MAP kinase-activated protein kinase 2 (Homo sapiens) (UniProt P49137); assay: Inhibition of MAPKAPK2 assessed as residual activity at 10 uM by Cherenkov counting relative to control in presence of 20 uM ATP
[14] = molecular target: Serine/threonine-protein kinase PLK1 (Homo sapiens) (UniProt P53350); assay: Inhibition of PLK1 assessed as residual activity at 10 uM by Cherenkov counting relative to control in presence of 5 uM ATP; summary of the method: as §3
[15] = molecular target: Aurora kinase B (Homo sapiens) (UniProt Q96GD4); assay: Inhibition of Aurora B assessed as residual activity at 10 uM by Cherenkov counting relative to control in presence of 20 uM ATP
Summary of the method: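 Single-point profiling at 10 µM in a panel of 78 protein kinases. Kinase activity is expressed as a percentage relative to control assays without compound.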

[16] = molecular target: Serine/threonine-protein kinase pim-3 (Homo sapiens) (UniProt Q86V86); assay: Inhibition of PIM3 assessed as residual activity at 10 uM by Cherenkov counting relative to control in presence of 20 uM ATP
[17] = molecular target: SRSF protein kinase 1 (Homo sapiens) (UniProt Q96SB4); assay: Inhibition of SRPK1 assessed as residual activity at 10 uM by Cherenkov counting relative to control in presence of 50 uM ATP; summary of the method: as §3
SRSF protein kinase 1 (Homo sapiens), sequence (Q96SB4 whole entry): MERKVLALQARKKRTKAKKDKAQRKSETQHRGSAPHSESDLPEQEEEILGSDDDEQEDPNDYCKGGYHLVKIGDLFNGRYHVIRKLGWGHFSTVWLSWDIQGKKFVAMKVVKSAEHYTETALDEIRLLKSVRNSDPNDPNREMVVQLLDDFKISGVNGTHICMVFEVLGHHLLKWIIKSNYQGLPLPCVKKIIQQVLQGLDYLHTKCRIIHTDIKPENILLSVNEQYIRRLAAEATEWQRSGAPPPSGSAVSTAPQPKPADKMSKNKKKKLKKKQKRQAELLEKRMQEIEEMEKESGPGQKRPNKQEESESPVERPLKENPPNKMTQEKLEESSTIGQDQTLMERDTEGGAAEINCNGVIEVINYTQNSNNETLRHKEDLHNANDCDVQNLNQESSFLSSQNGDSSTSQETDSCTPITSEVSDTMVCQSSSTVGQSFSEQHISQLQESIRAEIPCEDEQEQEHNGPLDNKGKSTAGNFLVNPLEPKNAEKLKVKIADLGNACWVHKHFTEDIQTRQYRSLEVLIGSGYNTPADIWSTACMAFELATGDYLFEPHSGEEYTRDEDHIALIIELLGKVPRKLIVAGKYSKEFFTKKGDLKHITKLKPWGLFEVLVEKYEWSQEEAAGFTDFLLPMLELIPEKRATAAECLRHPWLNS

Casein kinase I isoform delta, sequence (Q06486 whole entry, the tested form may be a part, canonical isoform): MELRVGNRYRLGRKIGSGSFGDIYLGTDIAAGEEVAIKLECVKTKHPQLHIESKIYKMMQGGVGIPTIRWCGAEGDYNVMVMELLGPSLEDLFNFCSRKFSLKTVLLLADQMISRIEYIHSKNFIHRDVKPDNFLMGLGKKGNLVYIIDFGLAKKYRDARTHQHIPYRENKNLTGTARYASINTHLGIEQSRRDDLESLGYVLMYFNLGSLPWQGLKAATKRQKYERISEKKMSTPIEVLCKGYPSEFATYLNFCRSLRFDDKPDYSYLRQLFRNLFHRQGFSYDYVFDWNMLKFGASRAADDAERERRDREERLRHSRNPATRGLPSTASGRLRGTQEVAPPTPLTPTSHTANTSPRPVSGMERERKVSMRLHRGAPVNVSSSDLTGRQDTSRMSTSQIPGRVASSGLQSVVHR
Dual specificity mitogen-activated protein kinase kinase 1 (Homo sapiens), sequence (Q02750 whole entry): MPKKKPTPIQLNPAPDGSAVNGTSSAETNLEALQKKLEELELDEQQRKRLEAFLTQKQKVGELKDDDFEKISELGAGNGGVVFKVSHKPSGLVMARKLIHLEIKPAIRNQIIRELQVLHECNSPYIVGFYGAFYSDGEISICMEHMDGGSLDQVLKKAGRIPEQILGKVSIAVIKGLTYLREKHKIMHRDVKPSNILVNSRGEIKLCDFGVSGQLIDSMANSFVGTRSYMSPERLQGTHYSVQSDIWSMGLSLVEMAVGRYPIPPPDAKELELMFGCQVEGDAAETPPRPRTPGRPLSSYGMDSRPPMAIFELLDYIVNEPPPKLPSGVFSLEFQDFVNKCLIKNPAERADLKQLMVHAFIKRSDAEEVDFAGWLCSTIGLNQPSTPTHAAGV
Mitogen-activated protein kinase 11 (Homo sapiens), sequence (Q15759 whole entry): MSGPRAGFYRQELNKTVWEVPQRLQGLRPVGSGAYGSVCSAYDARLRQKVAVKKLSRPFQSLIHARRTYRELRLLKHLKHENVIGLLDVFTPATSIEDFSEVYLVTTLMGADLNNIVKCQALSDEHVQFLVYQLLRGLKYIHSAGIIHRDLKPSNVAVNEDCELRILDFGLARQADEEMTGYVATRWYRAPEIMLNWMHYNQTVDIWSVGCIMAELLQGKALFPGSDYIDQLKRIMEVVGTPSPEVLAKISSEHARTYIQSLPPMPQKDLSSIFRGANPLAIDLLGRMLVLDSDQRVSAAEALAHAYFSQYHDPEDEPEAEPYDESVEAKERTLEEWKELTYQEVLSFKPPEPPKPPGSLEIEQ
Tyrosine-protein kinase CSK (Homo sapiens), sequence (P41240 2-450 limits assumed): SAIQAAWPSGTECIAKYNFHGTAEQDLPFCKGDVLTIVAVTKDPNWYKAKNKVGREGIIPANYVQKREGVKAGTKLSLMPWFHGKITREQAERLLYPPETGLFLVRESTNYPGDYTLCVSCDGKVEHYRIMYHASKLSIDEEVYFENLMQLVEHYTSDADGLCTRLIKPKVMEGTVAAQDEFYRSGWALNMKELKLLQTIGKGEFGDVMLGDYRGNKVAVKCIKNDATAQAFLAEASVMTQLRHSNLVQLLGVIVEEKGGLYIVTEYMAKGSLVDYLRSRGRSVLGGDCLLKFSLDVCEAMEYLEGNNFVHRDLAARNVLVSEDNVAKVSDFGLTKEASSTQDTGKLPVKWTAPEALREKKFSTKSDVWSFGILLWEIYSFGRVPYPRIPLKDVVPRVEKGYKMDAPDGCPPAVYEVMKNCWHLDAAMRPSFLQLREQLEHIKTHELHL
Serine/threonine-protein kinase PLK1 (Homo sapiens), sequence (P53350 whole entry): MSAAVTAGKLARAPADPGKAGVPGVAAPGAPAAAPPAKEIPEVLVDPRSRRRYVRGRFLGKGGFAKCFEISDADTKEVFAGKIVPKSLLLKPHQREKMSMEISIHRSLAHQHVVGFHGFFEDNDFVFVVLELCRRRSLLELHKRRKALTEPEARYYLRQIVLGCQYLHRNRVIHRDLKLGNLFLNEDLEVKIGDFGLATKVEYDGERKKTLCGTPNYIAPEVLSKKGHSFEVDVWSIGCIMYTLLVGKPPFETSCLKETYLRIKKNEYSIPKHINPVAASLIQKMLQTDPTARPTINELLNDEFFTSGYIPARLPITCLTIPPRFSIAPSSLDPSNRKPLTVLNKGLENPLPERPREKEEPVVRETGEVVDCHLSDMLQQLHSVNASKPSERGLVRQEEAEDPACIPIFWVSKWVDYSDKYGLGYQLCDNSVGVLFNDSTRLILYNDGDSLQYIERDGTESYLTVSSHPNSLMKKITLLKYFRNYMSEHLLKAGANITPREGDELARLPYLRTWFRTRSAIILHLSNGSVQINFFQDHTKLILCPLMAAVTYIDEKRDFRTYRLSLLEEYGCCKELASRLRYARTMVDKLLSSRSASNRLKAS
3-phosphoinositide-dependent protein kinase 1 (Homo sapiens), sequence (O15530 whole entry, looked up): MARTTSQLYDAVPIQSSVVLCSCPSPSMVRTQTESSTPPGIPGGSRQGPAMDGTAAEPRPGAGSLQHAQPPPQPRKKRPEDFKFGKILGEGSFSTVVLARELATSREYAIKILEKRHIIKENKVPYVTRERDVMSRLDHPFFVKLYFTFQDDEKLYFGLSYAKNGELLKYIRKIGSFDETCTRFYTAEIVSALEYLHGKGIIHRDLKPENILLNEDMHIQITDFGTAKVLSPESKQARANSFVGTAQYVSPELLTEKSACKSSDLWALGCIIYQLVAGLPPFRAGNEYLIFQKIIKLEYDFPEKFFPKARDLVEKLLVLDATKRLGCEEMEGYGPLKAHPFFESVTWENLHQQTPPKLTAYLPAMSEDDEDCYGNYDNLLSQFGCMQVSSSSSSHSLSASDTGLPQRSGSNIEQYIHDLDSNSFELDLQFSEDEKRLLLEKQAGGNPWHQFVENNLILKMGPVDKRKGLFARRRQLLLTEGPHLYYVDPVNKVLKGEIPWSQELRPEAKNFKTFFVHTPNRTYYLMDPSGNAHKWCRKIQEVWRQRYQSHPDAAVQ
Ribosomal protein S6 kinase alpha-3 (Homo sapiens), sequence (P51812 whole entry): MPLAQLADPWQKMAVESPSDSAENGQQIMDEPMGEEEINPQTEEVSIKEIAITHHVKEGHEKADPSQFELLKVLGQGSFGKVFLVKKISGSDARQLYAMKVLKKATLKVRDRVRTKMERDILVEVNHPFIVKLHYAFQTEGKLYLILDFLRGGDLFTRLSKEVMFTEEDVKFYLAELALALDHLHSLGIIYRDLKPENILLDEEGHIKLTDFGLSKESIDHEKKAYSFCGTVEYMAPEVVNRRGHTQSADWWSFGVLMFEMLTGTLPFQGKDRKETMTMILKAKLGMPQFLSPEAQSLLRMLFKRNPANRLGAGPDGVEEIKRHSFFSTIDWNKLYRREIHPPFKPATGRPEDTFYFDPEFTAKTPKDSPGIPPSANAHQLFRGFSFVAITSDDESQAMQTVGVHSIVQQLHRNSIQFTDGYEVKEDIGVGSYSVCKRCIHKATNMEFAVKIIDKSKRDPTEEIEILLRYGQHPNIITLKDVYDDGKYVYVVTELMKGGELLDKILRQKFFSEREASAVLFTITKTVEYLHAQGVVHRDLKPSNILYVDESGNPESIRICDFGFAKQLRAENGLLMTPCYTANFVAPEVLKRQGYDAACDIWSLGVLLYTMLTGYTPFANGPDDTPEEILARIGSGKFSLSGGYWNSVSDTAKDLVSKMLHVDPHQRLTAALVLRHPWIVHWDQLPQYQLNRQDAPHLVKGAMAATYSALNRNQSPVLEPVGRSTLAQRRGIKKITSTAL
Aurora kinase B (Homo sapiens), sequence (Q96GD4 whole entry): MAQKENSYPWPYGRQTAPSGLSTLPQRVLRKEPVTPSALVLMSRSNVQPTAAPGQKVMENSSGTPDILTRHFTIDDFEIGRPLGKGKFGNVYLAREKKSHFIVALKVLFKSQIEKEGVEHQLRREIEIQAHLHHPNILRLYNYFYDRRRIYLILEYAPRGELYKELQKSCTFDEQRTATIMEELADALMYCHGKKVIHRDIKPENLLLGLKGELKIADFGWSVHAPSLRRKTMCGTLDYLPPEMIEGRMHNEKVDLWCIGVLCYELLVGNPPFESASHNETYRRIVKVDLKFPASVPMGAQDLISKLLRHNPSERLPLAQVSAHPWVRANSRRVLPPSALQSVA

COc1ccc(/C=C/C(=O)Nc2cc(-c3[nH]c(SC)nc3-c3ccc(F)cc3)ccn2)c(OC)c1 was tested, and the IC50 [1] was 0.005 µM, the inhibition [2] was 73% and the Activity [3] was 31%. The Activity [4] was 17%, the Activity [5] was 78% and the Activity [6] was 87%. For the same compound, the Activity [7] was 49%, the Activity [8] was 81% and the Activity [9] was 74%.

With COc1ccc(/C=C/C(=O)Nc2cc(-c3[nH]c([S+](C)[O-])nc3-c3ccc(F)cc3)ccn2)c(OC)c1 (stereo not given) the IC50 [1] was 0.011 µM, the inhibition [2] was 82% and the Activity [3] was 12%. For the same compound, the Activity [4] was 46%, the Activity [5] was 80% and the Activity [6] was 87%. The Activity [7] was 63%, the Activity [8] was 79% and the Activity [9] was 94%.

With CC(C)c1noc(-c2ccc(F)cc2)c1-c1ccncc1 the Activity [10] was 120%, the Activity [11] was 77% and the Activity [12] was 91%. It also gave an Activity [13] of 100%, an Activity [14] of 93% and an Activity [15] of 22%. For the same compound, the Activity [16] was 78% and the Activity [17] was 86%.

With CC(C)c1onc(-c2ccc(F)cc2)c1-c1ccncc1 the Activity [10] was 113%, the Activity [11] was 76% and the Activity [12] was 81%. For the same compound, the Activity [13] was 105%, the Activity [14] was 104% and the Activity [15] was 101%. For the same compound, the Activity [16] was 81%, the Activity [17] was 81% and the IC50 [1] was 0.23 µM.
